According to ChEMBL document CHEMBL1152146, “Non-nucleoside inhibitors of the hepatitis C virus NS5B RNA-dependant RNA polymerase: 2-aryl-3-heteroaryl-1,3-thiazolidin-4-one derivatives” (Bioorg Med Chem Lett, 2008):

Legend:
Hepatitis C virus [1] = assay: Inhibition of HCV 1b NS5B Cdelta21 polymerase; design: species or system Hepatitis C virus subtype 1b
In short: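 N-terminal His-tagged NS5B lacking the C-terminal 21 residues (genotype 1b). RdRp activity read as total incorporation of radiolabeled UTP on poly rA/U12. IC50 taken from dose–response curves of 8–12 concentrations, run in duplicate in two independent experiments. DMSO held at 10% in all reactions.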

[2] = molecular target: Replicase polyprotein 1ab (Severe acute respiratory syndrome-related coronavirus) (UniProt P0C6X7); assay: Inhibition of SARS coronavirus nsp12 at 0.5 mM
Hepatitis C virus [3] = assay: Inhibition of HCV 1b NS5B Cdelta21 polymerase at 0.25 mM relative to control; design: species or system Hepatitis C virus subtype 1b
In short: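 His-tagged NS5BCΔ21 (genotype 1b) RdRp assay with compound at 0.25 mM and DMSO constant at 10%. Activity without inhibitor, after subtraction of residual background, set as 100%. Values are the mean of at least three independent measurements.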

Escherichia coli = assay: Inhibition of Escherichia coli DNA polymerase 1 Klenow fragment at 0.5 mM

O=C1CSC2(CCN(Cc3ccccc3)CC2)N1c1ccccn1
IC50 (Hepatitis C virus [1]): 71.9 µM
inhibition [2]: < 50%
inhibition at 250 µM (Hepatitis C virus [3]): 85.6%
inhibition (Escherichia coli): < 50%

O=C1CSC(c2c(Br)cccc2Br)N1Cc1cccs1 (stereo not given)
inhibition [2]: < 50%
inhibition at 250 µM (Hepatitis C virus [3]): 62.3%
inhibition (Escherichia coli): < 50%

O=C1CSC(c2c(Cl)cccc2Cl)N1c1nc(-c2ccccc2)cc(C(F)(F)F)n1 (stereo not given)
inhibition [2]: < 50%
inhibition at 250 µM (Hepatitis C virus [3]): 66.4%
inhibition (Escherichia coli): < 50%

O=C1CCSC(c2c(Cl)cccc2Cl)N1Cc1ccco1 (stereo not given)
IC50 (Hepatitis C virus [1]): 52.6 µM
inhibition [2]: < 50%
inhibition at 250 µM (Hepatitis C virus [3]): 94.2%
inhibition (Escherichia coli): < 50%

CC1SC(c2c(Cl)cccc2Cl)N(c2ccccn2)C1=O (stereo not given)
inhibition [2]: < 50%
inhibition at 250 µM (Hepatitis C virus [3]): 73%
inhibition (Escherichia coli): < 50%

Cc1cc(-c2ccccc2)nc(N2C(=O)CSC2c2c(F)cccc2Cl)n1 (stereo not given)
inhibition [2]: < 50%
inhibition at 250 µM (Hepatitis C virus [3]): 65.5%
inhibition (Escherichia coli): < 50%

COc1cc(O)c2c(c1)oc(=O)c1c3cc(O)c(O)cc3oc21 [WEDELOLACTONE]
IC50 (Hepatitis C virus [1]): 36.1 µM

Cc1cc(C(F)(F)F)nc(N2C(=O)CSC2c2c(Br)cccc2Br)n1 (stereo not given)
inhibition [2]: < 50%
inhibition at 250 µM (Hepatitis C virus [3]): 76.3%
inhibition (Escherichia coli): < 50%

O=C1CSC(c2c(Cl)cccc2Cl)N1Cc1cccnc1 (stereo not given)
inhibition [2]: < 50%
inhibition at 250 µM (Hepatitis C virus [3]): 75.6%
inhibition (Escherichia coli): < 50%

O=C1CSC(c2ccc(F)cc2)N1c1ccccn1 (stereo not given)
IC50 (Hepatitis C virus [1]): 31.9 µM
inhibition [2]: < 50%
inhibition at 250 µM (Hepatitis C virus [3]): 98%
inhibition (Escherichia coli): < 50%

CCc1nnc(N2C(=O)CSC2c2c(F)cccc2F)s1 (stereo not given)
inhibition [2]: < 50%

Cc1cc(-c2ccccc2)nc(N2C(=O)CSC2c2c(Cl)cccc2Cl)n1 (stereo not given)
inhibition [2]: < 50%
inhibition at 250 µM (Hepatitis C virus [3]): 63.6%
inhibition (Escherichia coli): < 50%

O=C1CSC(c2c(F)cccc2Cl)N1c1ccc2ccccc2n1 (stereo not given)
inhibition [2]: < 50%
inhibition at 250 µM (Hepatitis C virus [3]): 60%
inhibition (Escherichia coli): < 50%

O=C1CSC(c2ccc(-c3ccnc4ccccc34)cc2)N1c1ccccn1 (stereo not given)
inhibition [2]: < 50%
inhibition at 250 µM (Hepatitis C virus [3]): 62.2%
inhibition (Escherichia coli): < 50%

Cc1cc(C(F)(F)F)nc(N2C(=O)CSC2c2c(Cl)cccc2Cl)n1 (stereo not given)
inhibition [2]: < 50%
inhibition at 250 µM (Hepatitis C virus [3]): 72.1%
inhibition (Escherichia coli): < 50%

O=C(NN1C(=O)CSC1c1ccccc1F)c1cc(-c2ccc(F)cc2F)ccc1O (stereo not given)
IC50 (Hepatitis C virus [1]): 48 µM
inhibition [2]: < 50%
inhibition at 250 µM (Hepatitis C virus [3]): 92.4%

CC1SC(c2c(Cl)cccc2Cl)N(Cc2ccco2)C1=O (stereo not given)
IC50 (Hepatitis C virus [1]): 32.2 µM
inhibition [2]: < 50%
inhibition at 250 µM (Hepatitis C virus [3]): 97.8%
inhibition (Escherichia coli): < 50%

Cc1cc(C(F)(F)F)nc(N2C(=O)CSC2c2c(F)cccc2Cl)n1 (stereo not given)
inhibition [2]: < 50%
inhibition at 250 µM (Hepatitis C virus [3]): 63.6%
inhibition (Escherichia coli): < 50%

Cc1cccc(N2C(=O)CSC2c2ccc(-c3cccnc3)cc2)n1 (stereo not given)
inhibition [2]: < 50%
inhibition at 250 µM (Hepatitis C virus [3]): 64.2%
inhibition (Escherichia coli): < 50%

CN(C)c1ccc(C2SCC(=O)N2c2ccccn2)cc1 (stereo not given)
inhibition [2]: < 50%
inhibition at 250 µM (Hepatitis C virus [3]): 76.4%
inhibition (Escherichia coli): < 50%

O=C1CSC(c2c(Cl)cccc2Cl)N1c1nc(-c2ccccc2)cc(-c2ccccc2)n1 (stereo not given)
inhibition [2]: < 50%
inhibition at 250 µM (Hepatitis C virus [3]): 73.1%
inhibition (Escherichia coli): < 50%

O=C1CSC(c2c(Cl)cccc2Cl)N1Cc1ccco1 (stereo not given)
inhibition [2]: < 50%
inhibition at 250 µM (Hepatitis C virus [3]): 72.3%
inhibition (Escherichia coli): < 50%

O=C1CSC(c2c(F)cccc2F)N1c1nc(-c2ccccc2)cc(-c2ccccc2)n1 (stereo not given)
inhibition [2]: < 50%
inhibition at 250 µM (Hepatitis C virus [3]): 73.3%
inhibition (Escherichia coli): < 50%

Cc1cccc(N2C(=O)CSC2c2ccc(N(C)C)cc2)n1 (stereo not given)
IC50 (Hepatitis C virus [1]): 79.4 µM
inhibition [2]: < 50%
inhibition at 250 µM (Hepatitis C virus [3]): 84.7%
inhibition (Escherichia coli): < 50%

O=C1CSC(c2c(F)cccc2Cl)N1c1nc(-c2ccccc2)cc(-c2ccccc2)n1 (stereo not given)
inhibition [2]: < 50%
inhibition at 250 µM (Hepatitis C virus [3]): 70.6%
inhibition (Escherichia coli): < 50%

CC1SC(c2c(Cl)cccc2Cl)N(Cc2cccnc2)C1=O (stereo not given)
IC50 (Hepatitis C virus [1]): 41.8 µM
inhibition [2]: < 50%
inhibition at 250 µM (Hepatitis C virus [3]): 95.6%
inhibition (Escherichia coli): < 50%
